As a reminder, the inhibition is the change of the read-out against control, counted positive when it falls.

Active and inactive are the calls of the source. No cut-off for these calls is given here.

Experiment [1] concerns the target T1, Anoctamin-1 (Homo sapiens) (UniProt Q5XXA6).
T1 sequence (whole entry): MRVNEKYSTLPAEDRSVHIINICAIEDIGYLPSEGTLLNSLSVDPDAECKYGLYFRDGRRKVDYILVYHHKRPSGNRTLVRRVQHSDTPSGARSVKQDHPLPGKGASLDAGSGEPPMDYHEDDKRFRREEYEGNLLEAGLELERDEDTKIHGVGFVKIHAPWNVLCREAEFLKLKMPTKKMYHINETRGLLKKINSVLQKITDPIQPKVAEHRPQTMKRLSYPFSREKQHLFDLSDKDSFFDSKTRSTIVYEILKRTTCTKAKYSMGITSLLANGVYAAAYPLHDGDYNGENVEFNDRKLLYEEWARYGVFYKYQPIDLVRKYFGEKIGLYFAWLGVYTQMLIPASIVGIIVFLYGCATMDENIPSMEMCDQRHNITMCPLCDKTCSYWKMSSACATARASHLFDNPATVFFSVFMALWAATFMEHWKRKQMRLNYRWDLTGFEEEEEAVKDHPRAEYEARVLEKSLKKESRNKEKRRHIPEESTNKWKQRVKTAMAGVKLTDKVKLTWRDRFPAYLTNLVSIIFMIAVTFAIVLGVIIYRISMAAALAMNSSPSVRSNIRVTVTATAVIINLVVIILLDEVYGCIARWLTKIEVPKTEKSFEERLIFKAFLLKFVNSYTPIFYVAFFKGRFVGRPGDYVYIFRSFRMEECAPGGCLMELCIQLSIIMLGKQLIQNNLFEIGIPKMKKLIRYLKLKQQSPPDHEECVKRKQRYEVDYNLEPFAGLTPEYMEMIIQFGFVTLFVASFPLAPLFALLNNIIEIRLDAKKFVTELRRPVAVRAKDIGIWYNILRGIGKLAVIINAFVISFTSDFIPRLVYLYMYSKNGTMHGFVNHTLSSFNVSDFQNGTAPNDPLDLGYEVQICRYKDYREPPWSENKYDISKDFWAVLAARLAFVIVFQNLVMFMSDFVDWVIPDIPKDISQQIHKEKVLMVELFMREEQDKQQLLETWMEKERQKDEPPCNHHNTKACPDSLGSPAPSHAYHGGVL
Nature of the experiment: Induction of ANO1 degradation in human U251 cells at 10 uM preincubated with compound for 6 hrs followed by treatment with proteasome inhibitor, MG132 for 18 hrs by western blot analysis. The format is cell-based. Particulars: U-251, time 24.0 hrs. In a few lines: (§1)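 U251 cells (5×10^5) treated with 10 μM inhibitor for 24 h. Alternatively, treated 6 h with 10 μM inhibitor, then MG132 (20 μM, a proteasome inhibitor) for a further 18 h. NP40 lysates immunoblotted for ANO1, β-actin as loading control; band densitometry.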
Background: In western blotting, separated proteins are transferred to a membrane and probed.

Experiment [2] relates to U-251. Kind of experiment: Inhibition of anchorage-independent colony formation in human U251 cells at 100 uM incubated for 14 days by crystal violet staining based soft agar colony formation assay. The format is functional. As to conditions: U-251, 336 h, time 14 day. In a few lines: (§2)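 Soft agar assay: 2.0×10^3 U251 cells in complete medium with 0.3% agar over a 0.6% bottom agar layer. Treated with compounds at 1-100 μM for 14 days, 37 °C, 5% CO2. Colonies stained with crystal violet for 24 h, whole wells photographed and colonies counted against DMSO control; n = 3.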

Experiment [3] has as its target T1, Anoctamin-1 (Homo sapiens). Nature of the experiment: Induction of ANO1 degradation in human U251 cells at 10 uM incubated for 24 hrs by western blot analysis. The experiment is classed as cell-based. As to conditions: U-251. In a few lines:
as §1

Experiment [4] deals with U-251. Nature of the experiment: Upregulation of E-cadherin protein expression in human U251 cells incubated for 18 hrs by Western blot analysis. The format is functional, cell-based. As to conditions: dose 1-10 µM. In a few lines: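 U251 cells (5×10^5) treated with compounds for 18 h, lysed in NP40 buffer with protease inhibitors. 25 μg lysate run on SDS-PAGE and blotted for E-cadherin, β-actin as loading control. Primary antibodies at 1:1000 (actin 1:10000). Bands quantified by densitometry; one-way ANOVA.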

In experiment [5] the test system is U-251. Nature of the experiment: Inhibition of cell migration in human U251 cells at 10 uM incubated for 18 hrs by wound healing assay. The format is functional. In a few lines: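 U251 monolayer, 2.0×10^5 cells/well, plated overnight, then scratched and washed with PBS. Wound area imaged before and after incubation; migration ratio taken from migrated area. One-way ANOVA.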

Experiment [6] deals with U-251. Nature of the experiment: Inhibition of anchorage-independent colony formation in human U251 cells incubated for 14 days by crystal violet staining based soft agar colony formation assay. Particulars: dose 30-100 µM, time 14.0 day. The experiment is classed as functional, cell-based. In a few lines: as §2
The target of experiment [7] is T1, Anoctamin-1 (Homo sapiens). Nature of the experiment: Inhibition of ANO1 in human U251 cells assessed as inhibition of channel current at 10 uM by patch clamp electrophysiology assay. The format is cell-based. Particulars: U-251. The gist of the method: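 Endogenous ANO1 currents recorded by whole-cell patch clamp in U251 cells, room temperature. 1 s ramps from +80 to -80 mV, holding potential -10 mV. CsCl-based pipette with Ca-EGTA-NMDG (pH 7.3) and NaCl-based bath (pH 7.3).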
(In general: In patch-clamp work, channel activity is measured electrically.)

As to `NC(=O)c1c(NC(=S)NC(=O)c2ccc(Cl)cc2)sc2c1CCC2`, the outcome in experiment [1] was inactive. The compound further yielded an inhibition at 100 µM in the experiment on U-251 [2] of 88%. In addition, the outcome in experiment [3] was Active. Moreover, in the experiment with U-251 [4], the Activity result is “Dose-dependent effect”. Besides, the inhibition entry with U-251 [5] was “Active”. Also, the figures for the inhibition entry (in the experiment with U-251 [6]; in experiment [7]) were “Dose-dependent effect” and 60%, respectively.

On to `CC(C)(C)C(=O)Nc1sc2c(c1C(N)=O)CCC(C(C)(C)C)C2` (centres undefined), for which the result in experiment [1] was inactive. At 100 µM the inhibition in the experiment on U-251 [2] was 95.7%. In experiment [3], the outcome was Active. Besides, the Activity entry in the experiment on U-251 [4] is “Dose-dependent effect”. For the same compound, the inhibition at 10 µM in the experiment on U-251 [5] was 90%. The inhibition result with U-251 [6] is “Dose-dependent effect”; in experiment [7], 40%.
